NS3 helicase inh: blocks Hepatitis C virus NS3 helicase unwinding. 0.56% of 290,000 active. NS3 helicase DNA unwinding, Cy5 molecular beacon fluorescence. AID 1800. inhibition, % at 10.9 µM;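 active = inhibition above the mean of all tested compounds plus 3 SD, set per campaign, cut at about 35% in these data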;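 note: 0% = DMSO wells and 100% = thioflavine S control wells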
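System: HCV NS3 helicase fragment; control set: DMSO and thioflavine S; technique: Cy5 fluorescence at 0 and 60 min, beacon hairpin quenching; reagent: beacon DNA duplex substrate plus ATP; replicates: singlicate; schedule: 1 h reaction at 25 °C, ATP-initiated; medium: MOPS buffer pH 6.5 with MgCl2, DTT, Tween20, BSA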
ABHD5-PLIN5 inh: ABHD5-PLIN5 protein interaction inhibition | AID 602281 | inhibition, % at 4 µM | 0.78% of 360,000 active | Split G. princeps luciferase complementation, luminescence, 4 h | Q00G26+Q8WTS1;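 active = inhibition above the mean inhibition across every tested compound plus 3 SD, cut at about 22% in these data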;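 note: 0% = DMSO only wells and the 100% control is not disclosed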
PRMT1 inh: blocks human protein arginine methyltransferase 1 | 1.3% of 370,000 active | recombinant PRMT1, activity-based probe fluorescence polarization | inhibition, % at 2.79 µM;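 active = inhibition above about 21% made by adding two undisclosed values, limit read from the data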
Target sequence (Q99873 whole entry, looked up): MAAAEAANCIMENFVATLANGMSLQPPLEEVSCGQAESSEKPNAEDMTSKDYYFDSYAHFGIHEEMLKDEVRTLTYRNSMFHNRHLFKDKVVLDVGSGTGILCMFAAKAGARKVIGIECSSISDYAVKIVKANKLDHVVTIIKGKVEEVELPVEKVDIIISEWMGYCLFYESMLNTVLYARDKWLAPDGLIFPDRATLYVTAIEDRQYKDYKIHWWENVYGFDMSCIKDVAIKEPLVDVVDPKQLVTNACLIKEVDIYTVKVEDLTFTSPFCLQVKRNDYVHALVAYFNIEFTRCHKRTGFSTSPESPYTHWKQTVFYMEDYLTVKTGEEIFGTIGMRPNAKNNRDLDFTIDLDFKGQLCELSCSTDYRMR
HCV core dimer: HCV core protein dimerization inhibition. TR-FRET GST/Flag-core106 dimerization, 1536-well. inhibition, % at 5 µM. AID 1899. 0.33% of 300,000 active;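 active = inhibition above the mean of all tested compounds plus 3 SD, set per screening campaign, cut at about 45% in these data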
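Assay system: tagged HCV core106 pair (GST and Flag); medium: KF-containing HEPES buffer, pH 7.45, DTT, CHAPS, BSA; also added: Eu donor and XL665 acceptor anti-tag antibodies; dosing: 5 µM single dose; timing: compound-protein-antibody incubation 4 h at 22.5 °C; signal: TR-FRET 671 and 617 nm emission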
APOBEC3G inh: blocks human APOBEC3G single-stranded DNA deamination; Q9HC16; recombinant A3G, ssDNA deamination FAM/TAMRA fluorescence; inhibition, % at 20 µM; 0.28% of 330,000 active;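 active = inhibition of at least 40% at 20 µM, with no more than 30% in the related APOBEC3A deaminase screen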;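 note: plate controls were DMSO wells with A3G for no effect and wells lacking A3G enzyme for full effect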
A3A deaminase: inhibitors of human APOBEC3A DNA deaminase; 0.41% of 330,000 active; P31941; inhibition, % at 20 µM; recombinant A3A, FAM/TAMRA ssDNA deamination fluorescence; AID 493011;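 active = at least 40% inhibition at 20 µM here, with at most 30% in a related deaminase screen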;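 note: plate controls were A3A with DMSO for no effect and wells lacking A3A enzyme for full effect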
Target sequence (P31941 whole entry, looked up): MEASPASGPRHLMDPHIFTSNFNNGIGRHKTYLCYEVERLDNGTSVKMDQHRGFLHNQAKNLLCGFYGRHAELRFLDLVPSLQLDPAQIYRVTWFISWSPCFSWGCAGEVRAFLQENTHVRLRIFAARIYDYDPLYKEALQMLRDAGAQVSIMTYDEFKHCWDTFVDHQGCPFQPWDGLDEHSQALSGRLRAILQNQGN
NS3 helicase cf: HCV NS3 helicase inhibition, confirmation assay; shares compounds with NS3 helicase inh; NS3 helicase DNA unwinding, Cy5 molecular beacon fluorescence; inhibition, % at 10.9 µM; 31% of 1,600 active; AID 1943;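 active = inhibition above the mean of all tested compounds plus 3 SD, cutoff set per campaign, cut at about 36% in these data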
FID counter trip: intercalator displacement, NS3 helicase counter-screen. 4% of 1,600 active. inhibition, % at 7.9 µM. shares compounds with NS3 helicase inh. AID 1945. DNA fluorescent intercalator displacement, fluorescence; in the data active = inhibition above about 37%;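 note: 0% = vehicle and 100% = reference compound; higher means more displacement of ethidium bromide from the DNA hairpin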
DNA FID DR: displaces fluorescent intercalator from DNA, HCV helicase counter-screen; shares compounds with NS3 helicase inh; fluorescent intercalator displacement from DNA, fluorescence; IC50, µM; 120 tested, under 10 active; AID 2172; call rule not given here
Active calls of the source: *. Rows were chosen to be rich in hits. Some 2.9% of all compounds tested hit in one or more screens of this group.

For O=C(Nc1cccc2nsnc12)c1ccc(-c2cccc(Cl)c2)o1 the results were NS3 helicase inh 40.0*, ABHD5-PLIN5 inh 13.8, PRMT1 inh 20.5, HCV core dimer 21.2, APOBEC3G inh -3.0, A3A deaminase -4.0, NS3 helicase cf -7.7 and FID counter trip 3.0.
Screening O=C(COC(=O)C1CCC1)NCc1ccc(Cl)cc1Cl returned ABHD5-PLIN5 inh 7.0, PRMT1 inh -1.6, HCV core dimer -6.5, APOBEC3G inh 4.3 and A3A deaminase 2.0.
Screening CC1CCN(C(=O)/C(=C\c2ccco2)NC(=O)c2ccccc2)CC1 returned NS3 helicase inh 10.1, ABHD5-PLIN5 inh -1.3, PRMT1 inh 6.7, HCV core dimer -1.2, APOBEC3G inh -3.3 and A3A deaminase 1.6.
Screening COc1cccc(NC(=O)c2cc(-c3ccc(C)o3)nc3ccccc23)c1 returned NS3 helicase inh 28.3, ABHD5-PLIN5 inh 15.9, PRMT1 inh 9.6, HCV core dimer 48.2*, APOBEC3G inh 8.1 and A3A deaminase 19.6.
`O=C1/C(=C\c2ccc(O)c(O)c2)SC(=S)N1Cc1ccccc1` gave NS3 helicase inh 69.0*, ABHD5-PLIN5 inh 12.6, PRMT1 inh 2.3, APOBEC3G inh -10.5, A3A deaminase -5.7, NS3 helicase cf 59.4* and FID counter trip 51.5*.
Screening Oc1ccc(N=Nc2ccccc2C(F)(F)F)c2cccnc12 returned NS3 helicase inh 48.5*, ABHD5-PLIN5 inh 6.7, PRMT1 inh 1.9, HCV core dimer 5.3, APOBEC3G inh 7.8, A3A deaminase 6.1, NS3 helicase cf -0.1 and FID counter trip 2.7.
`c1ccc(-c2csc(CN3CCCCC3)n2)cc1` gave ABHD5-PLIN5 inh 2.5 and PRMT1 inh -4.0.
For COc1cc(Cl)c(S(=O)(=O)N2CCCC2)cc1Cl the results were NS3 helicase inh 2.5, ABHD5-PLIN5 inh -0.6, PRMT1 inh -4.4, HCV core dimer 3.8, APOBEC3G inh -13.4 and A3A deaminase -4.3.
For COc1ccc(-n2c(Cc3cccn3C)nnc2SCC(=O)Nc2ccc3c(c2)OCO3)cc1 the results were NS3 helicase inh 45.3*, ABHD5-PLIN5 inh 4.6, PRMT1 inh 3.7, HCV core dimer -0.7, APOBEC3G inh -0.7, A3A deaminase -1.4, NS3 helicase cf -15.2 and FID counter trip -27.9.
For CCCCCCCCCc1nc2sc3c(c2c(=O)n1NC(=O)c1ccccc1[N+](=O)[O-])CC(C)(C)OC3 the results were NS3 helicase inh 37.4*, ABHD5-PLIN5 inh -7.0, PRMT1 inh 0.4, HCV core dimer 21.9, APOBEC3G inh -6.1, A3A deaminase -3.0, NS3 helicase cf 50.1*, FID counter trip 3.6 and DNA FID DR >79.4.
COc1ccccc1OCCCOc1cccc(/C=C2\SC(=O)NC2=O)c1 was read as NS3 helicase inh 44.2*, ABHD5-PLIN5 inh 8.2, PRMT1 inh 1.8, HCV core dimer 11.5, APOBEC3G inh -2.1, A3A deaminase 1.2, NS3 helicase cf 68.1*, FID counter trip -9.1 and DNA FID DR >79.4.
`Cc1ccc(C2NC(=O)c3ccccc3O2)cc1` (stereo not drawn) gave NS3 helicase inh 7.1, ABHD5-PLIN5 inh 5.4, PRMT1 inh 0.1, HCV core dimer 7.5, APOBEC3G inh -10.7 and A3A deaminase -2.2.
`O=C(O)c1cc([N+](=O)[O-])cc([N+](=O)[O-])c1N1CCN(c2cccc(C(F)(F)F)c2)CC1` gave NS3 helicase inh 41.7*, ABHD5-PLIN5 inh -14.4, PRMT1 inh 0.1, APOBEC3G inh 0.7, A3A deaminase 3.2, NS3 helicase cf 54.9* and FID counter trip -16.9.
For CCOC(=O)c1sc2nc3c(SCCC(=O)O)cc(C(=O)c4cc(OC)ccc4O)cn3c(=O)c2c1C the results were NS3 helicase inh 40.5*, ABHD5-PLIN5 inh -0.5, PRMT1 inh -2.3, NS3 helicase cf 82.5*, FID counter trip 14.1 and DNA FID DR >79.4.
`Cc1ccc(C(=O)COc2ccc3c(C)cc(=O)oc3c2)cc1` gave NS3 helicase inh -8.6, ABHD5-PLIN5 inh 4.8, PRMT1 inh 1.2, HCV core dimer 8.2, APOBEC3G inh -6.6 and A3A deaminase -1.5.
Screening CCOc1ccc(/C=C/C(=O)c2cc(Br)ccc(=O)c2O)cc1 returned NS3 helicase inh 58.9*, ABHD5-PLIN5 inh 19.0, PRMT1 inh 10.2, HCV core dimer 3.5, NS3 helicase cf 77.0*, FID counter trip 5.4 and DNA FID DR >79.4.
Screening C[N+]1(CC(=O)OC2CCCCCCCCCCC2)CCCC1 returned NS3 helicase inh -16.3, ABHD5-PLIN5 inh 9.6, PRMT1 inh 3.9, HCV core dimer -5.7, APOBEC3G inh 37.0 and A3A deaminase 80.1.
Screening N#CC(=C1C=CC(=NO)C(Cl)=C1)c1ccc(Cl)cc1 returned ABHD5-PLIN5 inh -10.7 and PRMT1 inh 4.4.
For O=C(CCc1nc2ccccc2c(=O)[nH]1)OCC(=O)N1CCc2ccccc21 the results were NS3 helicase inh 69.6*, ABHD5-PLIN5 inh 4.1, PRMT1 inh -1.0, HCV core dimer 4.9, APOBEC3G inh -5.2, A3A deaminase -5.8, NS3 helicase cf -14.4 and FID counter trip -17.7.
`COc1cccc(-c2sc3ccc(OC)cc3c2-c2ccc(OCCN(C)C)cc2)c1` gave ABHD5-PLIN5 inh 21.2, PRMT1 inh -1.4, APOBEC3G inh -9.2 and A3A deaminase -5.4.
Screening COc1ccc(CNC(=O)COC(=O)CN2C(=O)NC3(CCCC3)C2=O)cc1 returned ABHD5-PLIN5 inh -1.3, PRMT1 inh -1.2, APOBEC3G inh -7.0 and A3A deaminase -0.1.
For CCCN(C)C1CN(Cc2cn(CCCOC)nn2)S(=O)(=O)C1 (stereo not drawn) the results were ABHD5-PLIN5 inh -1.0 and PRMT1 inh 22.6*.
`COC(=O)C1=C(C)NC2=C(C(=O)CCC2)C1c1ccsc1` (stereo not drawn) gave NS3 helicase inh 4.5.

Source: PubChem BioAssay (several laboratories)
